Laboratory results reported in ChEMBL document CHEMBL1137753, “Insecticidal heterolignans--tubuline polymerization inhibitors with activity against chewing pests” (Bioorg Med Chem, 2009).
Activity calls are given as the source filed them.

Legend:
Format in all cases: functional, organism-based
Spodoptera frugiperda = experiment: Insecticidal activity against Spodoptera frugiperda larvae in disk of maize leaf treated as spray
Phaedon cochleariae [1] = experiment: Insecticidal activity against Phaedon cochleariae larvae in disk of Chinese cabbage leaf treated as spray
Phaedon cochleariae [2] = experiment: Insecticidal activity against Phaedon cochleariae larvae in disk of Chinese cabbage leaf at 500 g/ha treated as spray
Outline: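 This was sprayed on Chinese cabbage leaf disks. Once dry, disks were infested with mustard beetle larvae and mortality was scored after a set time. "+" denotes ≥80% larvae killed; n.a. denotes none killed.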

SMILES	Activity (Spodoptera frugiperda)	Activity (Phaedon cochleariae [1])	Activity (Phaedon cochleariae [2])
COc1cc(OC)cc(C2C3=C(COC3=O)Nc3cc(OC(F)(F)F)ccc32)c1 (centres undefined)	inactive	inactive	–
CC1(C)CC(=O)C2=C(C1)Nc1cc3c(cc1C2c1cccc(Cl)c1)OCO3 (centres undefined)	inactive	inactive	–
O=C1OCC2=C1C(c1cccc(Cl)c1Cl)c1cc3c(cc1N2)OCO3 (centres undefined)	inactive	inactive	–
O=C1OCC2=C1C(c1cccc(OCCO)c1)c1cc3c(cc1N2)OCO3 (centres undefined)	–	inactive	–
O=C1OCC2=C1C(c1cc(Cl)ccc1Cl)c1cc3c(cc1N2)OCO3 (centres undefined)	inactive	inactive	–
COc1cc(OC)cc(C2C3=C(CN(C(C)C)C3=O)Nc3cc4c(cc32)OCO4)c1 (centres undefined)	inactive	inactive	–
Cc1ccc2c(c1)N(C)C1=C(C(=O)OC1)C2c1ccc(Cl)cc1 (centres undefined)	inactive	inactive	–
COc1cc(OC)cc(C2C3=C(COC3=O)Nc3cc(C(C)(C)C)ccc32)c1 (centres undefined)	inactive	inactive	–
COc1cc(OC)cc(C2C3=C(COC3=O)Nc3cc(-c4ccccc4)ccc32)c1 (centres undefined)	inactive	inactive	–
COc1cc(OC)cc(C2C3=C(COC3=O)Nc3cc(OCc4ccccc4)ccc32)c1 (centres undefined)	inactive	inactive	–
COc1cc(OC)cc(C2C3=C(Nc4cc5c(cc42)OCO5)C(C)(C)NC3=O)c1 (centres undefined)	inactive	inactive	–
O=C1C2=C(C(=O)C1c1ccccc1)C(c1cccc(Cl)c1)c1cc3c(cc1N2)OCO3 (centres undefined)	inactive	inactive	–
COc1cc(OC)cc(C2C3=C(COC3=O)Oc3c2ccc(OC)c3OC)c1 (centres undefined)	inactive	inactive	–
Clc1cccc(C2C3=C(CCCC3)Nc3cc4c(cc32)OCO4)c1 (centres undefined)	inactive	inactive	–
O=C1OCC2=C1C(c1cccc(Br)c1)c1cc3c(cc1O2)OCO3 (centres undefined)	inactive	inactive	–
COc1cc(C2C3=C(COC3=O)Nc3cc(Cl)ccc32)cc(OC)c1OC (centres undefined)	inactive	inactive	–
Clc1cccc(C2C3=C(CCC3)Nc3cc4c(cc32)OCO4)c1 (centres undefined)	inactive	inactive	–
O=C1CCCC2=C1C(c1cccc(Cl)c1)c1cc3c(cc1N2)OCO3 (centres undefined)	inactive	inactive	–
COc1cc(OC)cc(C2C3=C(COC3=O)Nc3cc(OC(F)F)c(OC(F)F)cc32)c1 (centres undefined)	inactive	inactive	–
CCOc1cc2c(cc1OCC)C(c1cc(OC)cc(OC)c1)C1=C(COC1=O)N2 (centres undefined)	inactive	inactive	–
COc1cc(OC)cc(C2C3=C(CN(C(=O)OC(C)(C)C)C3=O)Nc3cc4c(cc32)OCO4)c1 (centres undefined)	inactive	inactive	–
COc1cc(C2C3=C(CNC3=O)Nc3cc4c(cc32)OCO4)cc(OC)c1OC (centres undefined)	inactive	–	Active
COc1cc2c(cc1OC)C(c1cc(OC)c(OC)c(OC)c1)C1=C(O)OCC1=N2 (centres undefined)	inactive	inactive	–
OC1=C2C(=Nc3cc4c(cc3C2c2ccccc2)OCO4)CO1 (centres undefined)	–	inactive	–

SMILES	Activity (Spodoptera frugiperda)	Activity (Phaedon cochleariae [1])	Activity (Phaedon cochleariae [2])
O=C1OCC2=C1C(c1cccc(OC(F)F)c1)c1cc3c(cc1O2)OCO3 (centres undefined)	inactive	inactive	–
COc1cc(OC)cc(C2C3=C(COC3=O)Nc3c(OC)ccc(OC)c32)c1 (centres undefined)	inactive	inactive	–
O=S1(=O)CCCC2=C1C(c1cccc(Cl)c1)c1cc3c(cc1N2)OCO3 (centres undefined)	inactive	inactive	–
O=C1OCC2=C1C(c1ccc(F)c(Br)c1)c1cc3c(cc1N2)OCO3 (centres undefined)	–	–	Active
COc1cc(OC)cc(C2C3=C(CCCC3=O)Nc3cc4c(cc32)OCO4)c1 (centres undefined)	inactive	inactive	–
O=C1OCC2=C1C(c1cccc(OC(F)(F)F)c1)c1cc3c(cc1O2)OCO3 (centres undefined)	inactive	inactive	–
COc1cc(OC)cc(C2C3=C(COC3=O)Nc3ccc(OC(C)C)cc32)c1 (centres undefined)	inactive	inactive	–
COc1cc(OC)cc(C2C3=C(COC3=O)Nc3cc(O)ccc32)c1 (centres undefined)	inactive	inactive	–
COc1cc(OC)cc(C2(C)C3=C(COC3=O)Nc3cc4c(cc32)OCO4)c1 (centres undefined)	inactive	inactive	–
O=C1OCC2=C1C(c1cc(Cl)cc(Cl)c1Cl)c1cc3c(cc1N2)OCO3 (centres undefined)	inactive	inactive	–
COc1cc(OC)cc(C2C3=C(Nc4cc5c(cc42)OCO5)C(C)(C)COC3=O)c1 (centres undefined)	inactive	inactive	–
COc1cc(OC)cc(C2C3=C(COC3=O)Nc3cc(C)c(C)cc32)c1 (centres undefined)	inactive	inactive	–
CC1(C)OS(=O)(=O)C2=C1Nc1cc3c(cc1C2c1cccc(Cl)c1)OCO3 (centres undefined)	inactive	–	Active
COc1ccc(C2C3=C(O)OCC3=Nc3cc4c(cc32)OCO4)cc1 (centres undefined)	inactive	inactive	–
COc1ccc2c(c1)OC1=C(C(=O)OC1)C2c1cccc(Cl)c1 (centres undefined)	inactive	inactive	–
COc1cc(C2C3=C(COC3=O)Oc3cc4c(cc32)OCO4)cc(Br)c1OC (centres undefined)	inactive	–	Active
COc1cc(OC)cc(C2C3=C(COC3=O)Nc3cc4c(cc32)OC(F)(F)O4)c1 (centres undefined)	inactive	–	Active
CC(C)(C)OC(=O)N1CC2=C(C1=O)C(c1cccc(Cl)c1)c1cc3c(cc1N2)OCO3 (centres undefined)	inactive	–	–
O=S1(=O)CCC2=C1C(c1cccc(Cl)c1)c1cc3c(cc1N2)OCO3 (centres undefined)	inactive	inactive	–
COc1cc(OC)cc(C2C3=C(COC3=O)Nc3cc(Oc4ccccc4)ccc32)c1 (centres undefined)	inactive	inactive	–
COc1cc2c(cc1OC)N(C)C1=C(C(=O)OC1)C2c1cc(OC)c(OC)c(OC)c1 (centres undefined)	inactive	inactive	–
CCN1C2=C(C(=O)OC2)C(c2cc(OC)cc(OC)c2)c2cc(OC)c(OC)cc21 (centres undefined)	inactive	inactive	–
O=C1OCC2=C1C(c1cccc(Cl)c1)c1cc3c(cc1O2)OCO3 (centres undefined)	inactive	inactive	–
COc1cc(OC)cc(C2C3=C(COC3=O)Nc3cc(OC)c(Cl)cc32)c1 (centres undefined)	inactive	inactive	–

SMILES	Activity (Spodoptera frugiperda)	Activity (Phaedon cochleariae [1])	Activity (Phaedon cochleariae [2])
CC1(c2cccc(Cl)c2)C2=C(COC2=O)Nc2ccc(Cl)cc21 (centres undefined)	inactive	inactive	–
COc1cc(OC)cc(C2C3=C(COC3=O)Nc3cc(OC)c(OC)c(OC)c32)c1 (centres undefined)	inactive	inactive	–
COc1cccc(C2C3=C(COC3=O)Nc3cc4c(cc32)OCO4)c1OC (centres undefined)	inactive	inactive	–
COc1cc(OC)cc(C2C3=C(Nc4cc5c(cc42)OCO5)C(C)(C)ON(C)C3=O)c1 (centres undefined)	inactive	inactive	–
O=C1OC2(CCCC2)C2=C1C(c1cccc(Cl)c1)c1cc3c(cc1N2)OCO3 (centres undefined)	inactive	–	Active
O=C1OC2(CCCCC2)C2=C1C(c1cccc(Cl)c1)c1cc3c(cc1N2)OCO3 (centres undefined)	inactive	inactive	–
COc1cc(OC)cc(C2C3=C(COC3=O)Oc3cc(OC)ccc32)c1 (centres undefined)	inactive	inactive	–
O=C1OCC2=C1C(c1ccc3c(c1)OC(F)(F)O3)c1cc3c(cc1N2)OCO3 (centres undefined)	inactive	inactive	–
CC1(C)NC(=O)C2=C1Nc1cc3c(cc1C2c1cccc(Cl)c1)OCO3 (centres undefined)	inactive	–	Active
COc1cc(OC)cc(C2C3=C(COC3=O)Nc3cc(OCc4ccccc4)c(Br)cc32)c1 (centres undefined)	inactive	inactive	–
COc1cc(OC)cc(C2C3=C(COC3=O)Nc3cc(C)cc(C)c32)c1 (centres undefined)	inactive	inactive	–
COc1cc(OC)cc(C2C3=C(COC3=O)Nc3c(C)cc(C)cc32)c1 (centres undefined)	inactive	inactive	–
COc1cc(OC)cc(C2C3=C(CNC3=O)Nc3cc4c(cc32)OCO4)c1 (centres undefined)	inactive	–	Active
O=C1OCC2=C1C(c1ccc(Cl)cc1)c1cc3c(cc1N2)OCO3 (centres undefined)	inactive	inactive	–
O=C1OCC2=C1C(c1cc(Cl)cc(Cl)c1)c1cc3c(cc1O2)OCO3 (centres undefined)	inactive	inactive	–
COc1cc(C2C3=C(CN(C(=O)OC(C)(C)C)C3=O)Nc3cc4c(cc32)OCO4)cc(OC)c1OC (centres undefined)	inactive	inactive	–
CC1(C)COS(=O)(=O)C2=C1Nc1cc3c(cc1C2c1cccc(Cl)c1)OCO3 (centres undefined)	inactive	–	Active
COc1cc(OC)cc(C2C3=C(Nc4cc5c(cc42)OCO5)C(C)(CC(C)C)NC3=O)c1 (centres undefined)	inactive	inactive	–
COc1cc(OC)cc(C2C3=C(COC3=O)Nc3cc(C)ccc32)c1 (centres undefined)	–	–	Active
O=C1OCC2=C1C(c1cccc(Cl)c1)c1cc(Cl)ccc1N2 (centres undefined)	inactive	inactive	–
COc1cc(OC)cc(C2C3=C(Nc4cc5c(cc42)OCO5)C(C)(C)COS3(=O)=O)c1 (centres undefined)	inactive	inactive	–
CC1(C)OC(=O)C2=C1Nc1cc3c(cc1C2c1cccc(Cl)c1)OCO3 (centres undefined)	inactive	–	Active
COc1cc(C2(C)C3=C(COC3=O)Nc3cc(Cl)ccc32)cc(OC)c1OC (centres undefined)	inactive	inactive	–
CC1(C)CS(=O)(=O)C2=C1Nc1cc3c(cc1C2c1cccc(Cl)c1)OCO3 (centres undefined)	inactive	inactive	–
